Many of the other results were omitted from the sample, so hits are more common in it than they were.
KDM4C inh: inhibitors of human demethylase GASC-1 KDM4C; Q9H3R0; GST-KDM4C 2-372, H3K9me3 peptide, LANCE TR-FRET; inhibition, % at 12.5 µM; 96,000 compounds, 0.15% hits; AID 720574;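 active = mean replicate inhibition above about 25%, with at least 55% of replicates also reaching it, limit read from the data, passing the limit was not always enough; inconclusive = only one of those two conditions met; inactive = neither condition met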
Target sequence (Q9H3R0 2-372 limits assumed): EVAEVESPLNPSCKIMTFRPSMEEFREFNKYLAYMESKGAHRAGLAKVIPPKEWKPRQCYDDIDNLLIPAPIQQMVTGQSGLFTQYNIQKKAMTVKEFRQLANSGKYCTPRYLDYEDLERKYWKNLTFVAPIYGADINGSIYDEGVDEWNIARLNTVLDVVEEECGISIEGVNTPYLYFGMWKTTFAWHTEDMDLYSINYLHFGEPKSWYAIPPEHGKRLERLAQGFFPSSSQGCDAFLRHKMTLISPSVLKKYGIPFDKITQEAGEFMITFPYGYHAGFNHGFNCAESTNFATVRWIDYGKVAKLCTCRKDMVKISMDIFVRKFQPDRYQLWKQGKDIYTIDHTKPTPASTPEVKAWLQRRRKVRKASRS
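System: N-terminal GST-fused human GASC-1 (KDM4C) fragment, residues 2-372; amount: enzyme final amount 10 nM; incubation: reaction 30 min RT, detection step 1 h RT; medium: HEPES buffer, pH 7.5, plus ascorbate; technique: LANCE TR-FRET, Eu antibody, ULight-streptavidin, EDTA, ex 340 nm, em 618/671 nm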
T cruzi growth-1: T. cruzi proliferation inhibition. T. cruzi beta-gal in NIH3T3, GalScreen luminescence, 90 h. 77,000 compounds, 5.9% hits. inhibition, % at 8.34 µM;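 active = mean inhibition above about 93%, with at least 55% of replicates each passing it, limit read from the data, passing the limit was not always enough; inconclusive = only one of those two conditions holds; inactive = neither condition holds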
IDH1 mut inh: inhibitors of human IDH1 R132H. O75874. IDH1 R132H reductase, diaphorase/resazurin fluorescence, 60 min. inhibition, % at 10 µM. 70,000 compounds, 0.18% hits; in the data active = inhibition above about 34%; inconclusive = no clear call, values can overlap the other calls; inactive = below about 11%;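 note: 0% = DMSO and 100% = no enzyme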
Target sequence (O75874 whole entry R132H): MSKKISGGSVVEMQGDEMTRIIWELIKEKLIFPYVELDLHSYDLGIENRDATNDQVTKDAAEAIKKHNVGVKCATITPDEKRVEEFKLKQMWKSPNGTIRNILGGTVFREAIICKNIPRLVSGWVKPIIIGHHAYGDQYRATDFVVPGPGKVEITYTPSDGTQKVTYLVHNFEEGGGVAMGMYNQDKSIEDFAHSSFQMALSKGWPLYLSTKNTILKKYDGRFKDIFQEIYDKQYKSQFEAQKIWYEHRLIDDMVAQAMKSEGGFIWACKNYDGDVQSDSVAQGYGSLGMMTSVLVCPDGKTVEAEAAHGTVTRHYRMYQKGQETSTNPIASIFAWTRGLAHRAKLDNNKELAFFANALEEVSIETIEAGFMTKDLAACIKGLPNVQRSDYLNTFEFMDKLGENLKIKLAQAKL
T cruzi growth-2: blocks T. cruzi growth in NIH3T3 host cells; inhibition, % at 8.35 µM; T. cruzi beta-gal in NIH3T3, GalScreen luminescence, 90 h; shares compounds with T cruzi growth-1; AID 651739; 5,600 compounds, 72% hits;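 active = mean replicate inhibition above about 95% and at least 55% of replicates individually reaching it, limit read from the data; inconclusive = only one of the two criteria is met; inactive = neither criterion is met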
T cruzi growth-3: inhibitors of T. cruzi proliferation. T. cruzi beta-gal in NIH3T3, GalScreen luminescence, 90 h. shares compounds with T cruzi growth-1. 5,600 compounds, 21% hits. inhibition, % at 2.09 µM. AID 651740;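 active = mean inhibition above about 95%, with at least 55% of replicates also reaching it, limit read from the data; inconclusive = meets just one of the two conditions; inactive = meets neither condition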;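 note: plate controls were neutral control median for no effect and positive control median for full effect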
NIH3T3 tox: kills mouse NIH/3T3 fibroblasts; shares compounds with T cruzi growth-1; NIH/3T3 viability, CellTiter-Glo ATP luminescence, 90 h; cytotoxicity (signal decrease), % at 8.35 µM; 5,600 compounds, 14% hits; AID 651742;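 active = mean signal decrease across replicates above about 35% based on untreated-well scatter, with enough replicates individually passing, limit read from the data; inconclusive = no rule stated though some were filed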;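 note: 0% = median of neutral control wells and 100% = median of positive control wells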
NIH3T3 tox 2: NIH/3T3 (mouse) viability loss; shares compounds with T cruzi growth-1; 5,600 compounds, 56% hits; NIH/3T3 viability, CellTiter-Glo ATP luminescence, 90 h; AID 651744; inhibition, % at 24.9 µM;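 active = mean loss of cell viability signal at or above a set limit, and enough replicates individually reaching it; inconclusive = meets only the mean limit or only the replicate share; inactive = meets neither condition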;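 note: 0% = median of neutral control wells and 100% = median of positive control wells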
The depositor's hits bear a star; ? = inconclusive; . = not tested or not shown.

SMILES	KDM4C inh	T cruzi growth-1	IDH1 mut inh	T cruzi growth-2	T cruzi growth-3	NIH3T3 tox	NIH3T3 tox 2
COc1ccc(S(=O)(=O)Nc2ccc3c(c2)CC(=O)N([C@H](C)CO)C[C@@H](C)[C@@H](CN(C)Cc2ccccc2)O3)cc1	-0.5	86.8	0.1	.	.	.	.
N#C[C@H]1[C@H](c2ccc(C#Cc3cccc(F)c3)cc2)[C@@H](CO)N1C(=O)C1CC1	2.2	101.6*	.	103.8*	83.3	14.2	15.4
Cc1ccc(S(=O)(=O)N(C)C[C@H]2Oc3c(cccc3N(C)C)C(=O)N([C@@H](C)CO)C[C@@H]2C)cc1	0.8	78.3	-5.6	.	.	.	.
CS(=O)(=O)N1[C@@H](C#N)[C@H](c2ccc(C#CC3CC3)cc2)[C@@H]1CO	-5.4	66.2	.	.	.	.	.
COc1ccc(CN(C)C[C@@H]2Oc3ccc(NC(=O)Nc4cccc5ccccc45)cc3C(=O)N([C@@H](C)CO)C[C@@H]2C)cc1	-4.0	-20.0	-0.3	.	.	.	.
CC(Sc1nc(=O)cc(N)n1-c1ccccc1)C(=O)Nc1cccc(Cl)c1 (configuration not stated)	.	.	0.2	.	.	.	.
OC[C@H]1[C@H](c2ccc(-c3cccc(F)c3)cc2)[C@H]2CN(Cc3cncnc3)CCCCN21	0.8	94.0*	.	92.3	-5.4	15.1	104.6*
COc1ccc(-c2nc3ccccc3s2)cc1NC(=O)COc1ccc(Br)cc1	.	.	0.7	.	.	.	.
C[C@H](CO)N1C[C@H](C)[C@H](CN(C)S(=O)(=O)c2cccc(F)c2)Oc2ncc(C#Cc3ccc(F)cc3)cc2C1=O	-2.6	79.6	0.6	.	.	.	.
CN1c2ccc(-c3ccccc3F)cc2[C@@H]2[C@@H](CCN2S(=O)(=O)c2ccc(F)cc2)[C@H]1CO	-0.4	107.6*	.	111.4*	91.5	?	49.5*
C[C@H]1CN([C@@H](C)CO)S(=O)(=O)c2ccc(C#CC3CC3)cc2O[C@H]1CN(C)Cc1ccccc1	0.4	57.5	-0.3	.	.	.	.
COc1ccc(OCC(=O)Nc2cccc(Cl)c2N2CCOCC2)cc1	.	.	0.1	.	.	.	.
O=C(c1ccc(F)cc1)N1CC(=O)N2[C@H](CO)[C@@H](c3ccc(/C=C/c4ccccc4)cc3)[C@H]2C1	-1.3	.	.	.	.	.	.
CCCNC(=O)[C@H]1[C@H](CO)[C@H]2Cn3c(ccc(C4=CCCCC4)c3=O)[C@@H]1N2Cc1cocn1	1.9	-10.6	.	.	.	.	.
COc1ccc(-c2csc(NC(=O)c3cc(-c4ccc(C)o4)nc4ccccc34)c2C#N)cc1OC	.	.	-0.1	.	.	.	.
C[C@@H]1CN([C@@H](C)CO)C(=O)c2cccc(NC(=O)c3nc4ccccc4s3)c2O[C@@H]1CN(C)C(=O)Nc1ccc(F)cc1	17.9	6.4	.	.	.	.	.
O=C(C[C@@H]1CC[C@H](NC(=O)Nc2cc(F)ccc2F)[C@@H](CO)O1)Nc1ccc(-c2ccccc2)cc1	-1.1	-17.3	0.2	.	.	.	.
C[C@H](CO)N1C[C@H](C)[C@H](CN(C)Cc2ccc(-c3ccccc3)cc2)Oc2ccc(NC(=O)Nc3ccc(C(F)(F)F)cc3)cc2C1=O	0.3	80.7*	3.6	98.4*	87.9	13.6	105.2*
Cc1ccc([N+](=O)[O-])cc1NC(=O)C1CCCN(S(=O)(=O)c2ccc(Cl)cc2)C1 (configuration not stated)	.	.	-0.4	.	.	.	.
O[C@@H]1[C@@H](O)[C@H](OC/C=C/c2ccccc2)O[C@H](CO[C@@H]2OC[C@H](O)[C@H](O)[C@H]2O)[C@H]1O	.	.	-0.3	.	.	.	.
O=C(Nc1ccncc1)Nc1c(Cl)cc(Cl)cc1Cl	.	.	9.1	.	.	.	.
C[C@@H]1CN([C@@H](C)CO)S(=O)(=O)c2ccc(C#Cc3ccccc3F)cc2O[C@H]1CN(C)C(=O)Cc1cccnc1	-2.8	96.2*	5.0	104.2*	36.3	33.6	72.7*
COC(=O)CCCCCCC(=O)N/N=C/[C@H](O)[C@@H](O)[C@@H](O)[C@H](O)CO	.	.	-0.3	.	.	.	.
CC(C)CC#Cc1ccc2c(c1)O[C@@H](CN(C)C(=O)C1CCOCC1)[C@H](C)CN([C@@H](C)CO)S2(=O)=O	-9.9	98.3	-0.2	.	.	.	.
C[C@@H]1CN([C@@H](C)CO)C(=O)c2cc(NC(=O)Nc3ccccc3)ccc2O[C@@H](C)CCCCO[C@H]1CN(C)CC1CCCCC1	-0.7	97.0*	2.3	22.8	7.9	-0.7	4.1
SMILES	KDM4C inh	T cruzi growth-1	IDH1 mut inh	T cruzi growth-2	T cruzi growth-3	NIH3T3 tox	NIH3T3 tox 2
COC(=O)c1cnn(-c2ccccc2)c1C=Nc1ccc(C)cc1	.	.	1.1	.	.	.	.
CCCC#Cc1ccc2c(c1)O[C@@H](CN(C)Cc1ccc3c(c1)OCO3)[C@@H](C)CN([C@H](C)CO)S2(=O)=O	2.7	109.3*	0.4	91.9	104.8*	13.5	103.1*
CCn1c(SCC(=O)Nc2ccc(F)c(Cl)c2)nnc1-c1ccc(Cl)cc1Cl	.	.	-0.3	.	.	.	.
Cc1ccc(S(=O)(=O)Nc2ccc3c(c2)C(=O)N([C@@H](C)CO)C[C@H](C)[C@H](CN(C)Cc2ccc4c(c2)OCO4)OCCCC[C@@H](C)O3)cc1	-0.5	31.0	.	.	.	.	.
C/C=C/c1ccc([C@H]2[C@@H](CNC(=O)CC3CC3)N(C(=O)CC)[C@H]2CO)cc1	0.1	102.5*	.	51.9	11.5	5.9	11.7
O=S(=O)(c1ccccc1)N1CCCCN2[C@@H](CO)[C@H](c3ccc(C#Cc4ccccc4)cc3)[C@@H]2C1	0.6	71.4	.	.	.	.	.
C[C@H](O)C#Cc1ccc2c(c1)O[C@H](CN(C)CC1CCCCC1)[C@H](C)CN([C@H](C)CO)S2(=O)=O	-1.3	.	1.5	.	.	.	.
Cc1ccc([N+](=O)[O-])cc1NS(=O)(=O)c1cccc(C(=O)Nc2ccccc2)c1	.	.	-0.7	.	.	.	.
C[C@H]1CCCCO[C@H](CN(C)C(=O)Nc2ccc(F)cc2)[C@@H](C)CN([C@@H](C)CO)C(=O)c2cc(NC(=O)Nc3ccc(C(F)(F)F)cc3)ccc2O1	-1.6	85.6	.	.	.	.	.
C[C@H]1CN([C@@H](C)CO)C(=O)c2cccc(NS(=O)(=O)c3ccc(Cl)cc3)c2O[C@H]1CN(C)Cc1ccc(Oc2ccccc2)cc1	0.4	102.6	.	.	.	.	.
C[C@@H]1CN([C@@H](C)CO)S(=O)(=O)c2ccc(/C=C/c3ccccc3)cc2O[C@@H]1CN(C)C(=O)NC1CCCC1	-1.7	?	1.3	101.8*	81.7	2.7	25.5*
C[C@@H]1CCCCO[C@@H](CN(C)C(=O)NC2CCCCC2)[C@@H](C)CN([C@@H](C)CO)C(=O)c2cc(N(C)C)ccc2O1	4.0	-5.0	-4.1	.	.	.	.
C[C@H]1CN([C@@H](C)CO)S(=O)(=O)c2ccc(C3=CCCCC3)cc2O[C@@H]1CN(C)C(=O)Nc1ccc2c(c1)OCO2	-1.8	.	-0.6	.	.	.	.
CSc1ccccc1NC(=O)CN(c1cc(Cl)ccc1C)S(C)(=O)=O	.	.	-0.2	.	.	.	.
CN(C)C(=O)c1ccc(-c2ccc([C@H]3[C@H](CO)N4CCCCN(C(=O)C5CC5)C[C@@H]34)cc2)cc1	-0.6	?	.	100.0*	79.9	-25.9	9.9
C[C@@H]1CN([C@H](C)CO)C(=O)c2cc(NC(=O)C3CCCCC3)ccc2O[C@@H](C)CCCCO[C@H]1CN(C)C(=O)NC1CCCCC1	7.4	113.6*	.	97.9*	89.6	-20.6	36.8
C[C@H](CO)N1C[C@H](C)[C@@H](CN(C)S(=O)(=O)c2ccc(F)cc2)Oc2c(NC(=O)Nc3ccc(C(F)(F)F)cc3)cccc2C1=O	-1.2	.	-1.3	.	.	.	.
C[C@@H]1CCCCO[C@@H](CN(C)S(=O)(=O)c2cccs2)[C@@H](C)CN([C@@H](C)CO)C(=O)c2cc(NC(=O)Nc3ccccc3)ccc2O1	-1.1	54.1	.	.	.	.	.
C[C@H](CO)N1C[C@H](C)[C@H](CN(C)S(=O)(=O)c2ccc(F)cc2)Oc2ncc(C#Cc3ccc(F)cc3)cc2C1=O	-2.0	112.8*	0.7	108.4*	47.8	33.8	36.5*
